Results taken from ChEMBL document CHEMBL2434922, “Microwave assisted synthesis of dihydrobenzo[4,5]imidazo[1,2-a]pyrimidin-4-ones; synthesis, in vitro antimicrobial and anticancer activities of novel coumarin substituted dihydrobenzo[4,5]imidazo[1,2-a]pyrimidin-4-ones” (2013).
In brackets after ≈: the same amount, converted by molar mass.

How the values were obtained:
Type in all cases: functional
[1] = Cytotoxicity against mouse Daltons ascitic lymphoma cells assessed as dead cells at 100 ug/ml after 3 hrs by trypan blue exclusion assay relative to control
How it was run: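 DAL cells (0.2 mL, 10⁶ cells/mL) mixed with ice-cold PBS pH 7.4 and compound (100 µg/mL), held at 37 °C under 5% CO₂ for 3 h. Aliquot then stained with 0.4% trypan blue in normal saline for 5–15 min at room temperature. Live and dead cells counted in a Neubauer chamber; % dead = dead/(dead+live) × 100.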

[2] = system: Penicillium chrysogenum; test: Antifungal activity against Penicillium chrysogenum assessed as growth inhibition after 48 to 72 hrs by broth microdilution method
[3] = system: Fusarium oxysporum; test: Antifungal activity against Fusarium oxysporum assessed as growth inhibition after 48 to 72 hrs by broth microdilution method
[4] = system: Aspergillus flavus; test: Antifungal activity against Aspergillus flavus assessed as growth inhibition after 48 to 72 hrs by broth microdilution method
[5] = system: Aspergillus fumigatus; test: Antifungal activity against Aspergillus fumigatus assessed as growth inhibition after 48 to 72 hrs by broth microdilution method
[6] = system: Aspergillus niger; test: Antifungal activity against Aspergillus niger assessed as growth inhibition after 48 to 72 hrs by broth microdilution method
[7] = system: Candida albicans; test: Antifungal activity against Candida albicans assessed as growth inhibition after 48 to 72 hrs by broth microdilution method
[8] = system: Pseudomonas aeruginosa; test: Antibacterial activity against Pseudomonas aeruginosa assessed as growth inhibition after 18 hrs by broth microdilution method
[9] = system: Klebsiella pneumoniae; test: Antibacterial activity against Klebsiella pneumoniae assessed as growth inhibition after 18 hrs by broth microdilution method
[10] = system: Escherichia coli; test: Antibacterial activity against Escherichia coli assessed as growth inhibition after 18 hrs by broth microdilution method
[11] = system: Streptococcus mutans; test: Antibacterial activity against Streptococcus mutans assessed as growth inhibition after 18 hrs by broth microdilution method
[12] = system: Enterococcus faecalis; test: Antibacterial activity against Enterococcus faecalis assessed as growth inhibition after 18 hrs by broth microdilution method
[13] = system: Staphylococcus aureus; test: Antibacterial activity against Staphylococcus aureus assessed as growth inhibition after 18 hrs by broth microdilution method

Row | Structure (SMILES) | mortality at 100 µg/mL [1] | MIC [2] | MIC [3] | MIC [4] | MIC [5] | MIC [6] | MIC [7] | MIC [8] | MIC [9] | MIC [10] | MIC [11] | MIC [12] | MIC [13]
1 | Oc1cc(-c2ccccc2)nc2nc3ccccc3n12 | 58% | 0.2 µg/mL (≈ 0.765 µM) | 0.2 µg/mL (≈ 0.765 µM) | 0.8 µg/mL (≈ 3.06 µM) | 0.8 µg/mL (≈ 3.06 µM) | 6.25 µg/mL (≈ 23.9 µM) | 1.6 µg/mL (≈ 6.12 µM) | 100 µg/mL (≈ 383 µM) | 100 µg/mL (≈ 383 µM) | 100 µg/mL (≈ 383 µM) | 100 µg/mL (≈ 383 µM) | 0.2 µg/mL (≈ 0.765 µM) | 100 µg/mL (≈ 383 µM)
2 | CC(C)c1cc(O)n2c(n1)nc1ccccc12 | 57% | 0.2 µg/mL (≈ 0.88 µM) | 0.4 µg/mL (≈ 1.76 µM) | 1.6 µg/mL (≈ 7.04 µM) | 1.6 µg/mL (≈ 7.04 µM) | 25 µg/mL (≈ 110 µM) | 3.12 µg/mL (≈ 13.7 µM) | 12.5 µg/mL (≈ 55 µM) | 100 µg/mL (≈ 440 µM) | 12.5 µg/mL (≈ 55 µM) | 25 µg/mL (≈ 110 µM) | 0.2 µg/mL (≈ 0.88 µM) | 100 µg/mL (≈ 440 µM)
3 | CC(C)c1cc(=O)n2c3ccccc3n(Cc3cc(=O)oc4ccc(Br)cc34)c2n1 | 47% | 0.2 µg/mL (≈ 0.431 µM) | 0.2 µg/mL (≈ 0.431 µM) | 0.8 µg/mL (≈ 1.72 µM) | 0.8 µg/mL (≈ 1.72 µM) | 25 µg/mL (≈ 53.8 µM) | 50 µg/mL (≈ 108 µM) | > 100 µg/mL | > 100 µg/mL | 100 µg/mL (≈ 215 µM) | > 100 µg/mL | 0.8 µg/mL (≈ 1.72 µM) | > 100 µg/mL
4 | CC(C)c1cc(=O)n2c3ccccc3n(Cc3cc(=O)oc4ccc(Cl)cc34)c2n1 | 88% | 0.4 µg/mL (≈ 0.953 µM) | 0.2 µg/mL (≈ 0.476 µM) | 1.6 µg/mL (≈ 3.81 µM) | 0.8 µg/mL (≈ 1.91 µM) | 12.5 µg/mL (≈ 29.8 µM) | 50 µg/mL (≈ 119 µM) | 100 µg/mL (≈ 238 µM) | 100 µg/mL (≈ 238 µM) | 100 µg/mL (≈ 238 µM) | 12.5 µg/mL (≈ 29.8 µM) | 0.4 µg/mL (≈ 0.953 µM) | 100 µg/mL (≈ 238 µM)
5 | COc1ccc2oc(=O)cc(Cn3c4ccccc4n4c(=O)cc(C(C)C)nc34)c2c1 | 62% | 0.8 µg/mL (≈ 1.93 µM) | 0.2 µg/mL (≈ 0.481 µM) | 0.8 µg/mL (≈ 1.93 µM) | 0.8 µg/mL (≈ 1.93 µM) | 50 µg/mL (≈ 120 µM) | 25 µg/mL (≈ 60.2 µM) | > 100 µg/mL | 100 µg/mL (≈ 241 µM) | 100 µg/mL (≈ 241 µM) | 3.16 µg/mL (≈ 7.61 µM) | 0.4 µg/mL (≈ 0.963 µM) | 100 µg/mL (≈ 241 µM)
6 | CC(C)c1cc(=O)n2c3ccccc3n(Cc3cc(=O)oc4ccc(F)cc34)c2n1 | 81% | 0.4 µg/mL (≈ 0.992 µM) | 0.2 µg/mL (≈ 0.496 µM) | 1.6 µg/mL (≈ 3.97 µM) | 0.8 µg/mL (≈ 1.98 µM) | 1.6 µg/mL (≈ 3.97 µM) | 25 µg/mL (≈ 62 µM) | 100 µg/mL (≈ 248 µM) | 100 µg/mL (≈ 248 µM) | 100 µg/mL (≈ 248 µM) | 0.8 µg/mL (≈ 1.98 µM) | 0.4 µg/mL (≈ 0.992 µM) | 100 µg/mL (≈ 248 µM)
7 | Cc1cc(C)c2oc(=O)cc(Cn3c4ccccc4n4c(=O)cc(C(F)(F)F)nc34)c2c1 | 78% | 0.2 µg/mL (≈ 0.455 µM) | 0.2 µg/mL (≈ 0.455 µM) | 3.12 µg/mL (≈ 7.1 µM) | 1.6 µg/mL (≈ 3.64 µM) | 3.12 µg/mL (≈ 7.1 µM) | 50 µg/mL (≈ 114 µM) | 100 µg/mL (≈ 228 µM) | 100 µg/mL (≈ 228 µM) | 100 µg/mL (≈ 228 µM) | 0.2 µg/mL (≈ 0.455 µM) | 0.4 µg/mL (≈ 0.91 µM) | 100 µg/mL (≈ 228 µM)
8 | Cc1ccc2oc(=O)cc(Cn3c4ccccc4n4c(=O)cc(C(F)(F)F)nc34)c2c1 | 69% | 0.2 µg/mL (≈ 0.47 µM) | 0.2 µg/mL (≈ 0.47 µM) | 12.5 µg/mL (≈ 29.4 µM) | 25 µg/mL (≈ 58.8 µM) | 12.5 µg/mL (≈ 29.4 µM) | 50 µg/mL (≈ 118 µM) | > 100 µg/mL | 100 µg/mL (≈ 235 µM) | 100 µg/mL (≈ 235 µM) | 12.5 µg/mL (≈ 29.4 µM) | 0.4 µg/mL (≈ 0.94 µM) | 100 µg/mL (≈ 235 µM)
9 | O=c1cc(Cn2c3ccccc3n3c(=O)cc(C(F)(F)F)nc23)c2cc(F)ccc2o1 | 79% | 0.2 µg/mL (≈ 0.466 µM) | 0.2 µg/mL (≈ 0.466 µM) | 1.6 µg/mL (≈ 3.73 µM) | 1.6 µg/mL (≈ 3.73 µM) | 25 µg/mL (≈ 58.2 µM) | 50 µg/mL (≈ 116 µM) | 100 µg/mL (≈ 233 µM) | 100 µg/mL (≈ 233 µM) | 100 µg/mL (≈ 233 µM) | 12.5 µg/mL (≈ 29.1 µM) | 0.8 µg/mL (≈ 1.86 µM) | 100 µg/mL (≈ 233 µM)
10 | COc1ccc2oc(=O)cc(Cn3c4ccccc4n4c(=O)cc(C(F)(F)F)nc34)c2c1 | 58% | 0.4 µg/mL (≈ 0.906 µM) | 0.2 µg/mL (≈ 0.453 µM) | 3.12 µg/mL (≈ 7.07 µM) | 6.25 µg/mL (≈ 14.2 µM) | 25 µg/mL (≈ 56.6 µM) | 50 µg/mL (≈ 113 µM) | > 100 µg/mL | 100 µg/mL (≈ 227 µM) | 100 µg/mL (≈ 227 µM) | 12.5 µg/mL (≈ 28.3 µM) | 0.4 µg/mL (≈ 0.906 µM) | 100 µg/mL (≈ 227 µM)
11 | COc1ccc(-c2cc(=O)n3c(n2)[nH]c2ccccc23)cc1 | 64% | 0.4 µg/mL (≈ 1.37 µM) | 0.2 µg/mL (≈ 0.687 µM) | 0.8 µg/mL (≈ 2.75 µM) | 1.6 µg/mL (≈ 5.49 µM) | 25 µg/mL (≈ 85.8 µM) | 6.25 µg/mL (≈ 21.5 µM) | 100 µg/mL (≈ 343 µM) | 100 µg/mL (≈ 343 µM) | 100 µg/mL (≈ 343 µM) | 100 µg/mL (≈ 343 µM) | 0.2 µg/mL (≈ 0.687 µM) | 100 µg/mL (≈ 343 µM)
12 | O=c1cc(-c2ccc(F)cc2)nc2[nH]c3ccccc3n12 | 83% | 0.4 µg/mL (≈ 1.43 µM) | 0.4 µg/mL (≈ 1.43 µM) | 0.2 µg/mL (≈ 0.716 µM) | 0.2 µg/mL (≈ 0.716 µM) | 1.6 µg/mL (≈ 5.73 µM) | 1.6 µg/mL (≈ 5.73 µM) | 100 µg/mL (≈ 358 µM) | 100 µg/mL (≈ 358 µM) | 100 µg/mL (≈ 358 µM) | 12.5 µg/mL (≈ 44.8 µM) | 0.2 µg/mL (≈ 0.716 µM) | 100 µg/mL (≈ 358 µM)
13 | O=c1cc(-c2cccc(Cl)c2)nc2[nH]c3ccccc3n12 | 71% | 0.4 µg/mL (≈ 1.35 µM) | 0.2 µg/mL (≈ 0.676 µM) | 0.2 µg/mL (≈ 0.676 µM) | 0.2 µg/mL (≈ 0.676 µM) | 25 µg/mL (≈ 84.5 µM) | 1.6 µg/mL (≈ 5.41 µM) | 100 µg/mL (≈ 338 µM) | 100 µg/mL (≈ 338 µM) | 100 µg/mL (≈ 338 µM) | 25 µg/mL (≈ 84.5 µM) | 0.2 µg/mL (≈ 0.676 µM) | 100 µg/mL (≈ 338 µM)
14 | O=c1cc(C(F)(F)F)nc2[nH]c3ccccc3n12 | 80% | 0.4 µg/mL (≈ 1.58 µM) | 0.2 µg/mL (≈ 0.79 µM) | 0.8 µg/mL (≈ 3.16 µM) | 0.8 µg/mL (≈ 3.16 µM) | 6.25 µg/mL (≈ 24.7 µM) | 1.6 µg/mL (≈ 6.32 µM) | 100 µg/mL (≈ 395 µM) | 100 µg/mL (≈ 395 µM) | 100 µg/mL (≈ 395 µM) | 50 µg/mL (≈ 197 µM) | 0.2 µg/mL (≈ 0.79 µM) | 100 µg/mL (≈ 395 µM)
15 | O=c1cc(-c2cccc(F)c2)nc2[nH]c3ccccc3n12 | 54% | 0.2 µg/mL (≈ 0.716 µM) | 0.4 µg/mL (≈ 1.43 µM) | 0.8 µg/mL (≈ 2.86 µM) | 0.8 µg/mL (≈ 2.86 µM) | 12.5 µg/mL (≈ 44.8 µM) | 1.6 µg/mL (≈ 5.73 µM) | 25 µg/mL (≈ 89.5 µM) | 100 µg/mL (≈ 358 µM) | 100 µg/mL (≈ 358 µM) | 12.5 µg/mL (≈ 44.8 µM) | 0.2 µg/mL (≈ 0.716 µM) | 100 µg/mL (≈ 358 µM)
16 | O=c1cc(-c2ccc(C(F)(F)F)cc2)nc2[nH]c3ccccc3n12 | 79% | 0.2 µg/mL (≈ 0.607 µM) | 0.2 µg/mL (≈ 0.607 µM) | 1.6 µg/mL (≈ 4.86 µM) | 1.6 µg/mL (≈ 4.86 µM) | 100 µg/mL (≈ 304 µM) | 6.25 µg/mL (≈ 19 µM) | > 100 µg/mL | > 100 µg/mL | > 100 µg/mL | > 100 µg/mL | 0.2 µg/mL (≈ 0.607 µM) | > 100 µg/mL
17 | O=C(O)c1cn(C2CC2)c2cc(N3CCNCC3)c(F)cc2c1=O [CIPROFLOXACIN] | – | – | – | – | – | – | – | – | 1 µg/mL (≈ 3.02 µM) | – | 2 µg/mL (≈ 6.04 µM) | 2 µg/mL (≈ 6.04 µM) | 2 µg/mL (≈ 6.04 µM)
18 | OC(Cn1cncn1)(Cn1cncn1)c1ccc(F)cc1F [FLUCONAZOLE] | – | 8 µg/mL (≈ 26.1 µM) | 8 µg/mL (≈ 26.1 µM) | 8 µg/mL (≈ 26.1 µM) | 8 µg/mL (≈ 26.1 µM) | 8 µg/mL (≈ 26.1 µM) | 16 µg/mL (≈ 52.2 µM) | – | – | – | – | – | –
19 | O=c1[nH]cc(F)c(=O)[nH]1 [FLUOROURACIL] | 88% | – | – | – | – | – | – | – | – | – | – | – | –
